Shown are actives, neighbours in structure and some others; about 3.5% of the full set was active somewhere.
MEKK3 PB1 HTS = MEKK3-MEK5 PB1 interaction, increase or decrease; Q99759; bead-based flow cytometry, Alexa488-MEK5 binding to MEKK3; actives lie on both sides; 0 = blocked by unlabeled MEK5, 100 = vehicle; binding response (% of control), % at 10 µM; 1.4% of 290,000 active;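 active = binding response more than 3 SD above or below the average of its plate-row segment, actives on both sides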;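 note: Alexa488 bead fluorescence after subtracting the streptavidin-only scavenger bead signal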
WT yeast gro inh = growth inhibition of WT yeast, mitochondrial fusion screen; mitochondrial fusion phenotypic screen, WT strain; inhibition, % at 10 µM; 2.1% of 190,000 active; in the data active = inhibition above about 58%; tested in S. cerevisiae
MEKK2 mut-MEK5 = signal of MEK5 binding to mutant human MEKK2 PB1 domain | AID 1530 | percent response, % at 10 µM | bead flow cytometry, Alexa488-MEK5 binding to MEKK2 mutant | 0.35% of 290,000 active; in the data active = percent response above about 24%, passing the limit was not always enough
ABCB1 inh = inhibitors of human ABCB1 transporter, ABCG2 counter-screen; CCRF-Adr cells, JC-1 efflux, flow cytometry; inhibition, % at 6.6 µM; 0.067% of 190,000 active; in the data active = inhibition above about 40%;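 note: higher value means more JC-1 retained so stronger ABCB1 efflux block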
ABCG2 inh = blocks JC-1 efflux by human ABCG2 transporter. Q9UNQ0. IgMXP3 cells, flow cytometry. inhibition, % at 6.6 µM. 0.1% of 190,000 active. AID 1325;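 active = inhibition above 80%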
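Test system: IgMXP3 (ABCG2) plus far-red-tagged CCRF-Adr (ABCB1) cells. Reagent: JC-1 dye as substrate. Timing: 10 min exposure at 25 °C with rotation, no wash. Measured by: flow cytometric JC-1 green MFI at 530 nm. Read-out: percent efflux inhibition, scaled nicardipine 100% to DMSO 0%. Control set: nicardipine and DMSO wells.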
MEKK2wt PB1 HTS = raises or lowers MEK5 binding to wildtype human MEKK2 PB1 domain; bead flow cytometry, Alexa488-MEK5 binding to MEKK2 WT; actives lie on both sides; binding response (% of control), % at 10 µM; 1.1% of 290,000 active; in the data active = binding response below about 67% or above about 130%
MEKK2wt confirm = raises or lowers MEK5 binding to wildtype human MEKK2, retest. shares compounds with MEKK3 PB1 HTS. bead flow cytometry, Alexa488-MEK5 binding to MEKK2 WT; actives lie on both sides. binding response (% of control), % at 10 µM. 2.4% of 5,900 active; in the data active = binding response below about 16% or above about 210%; inactive = in between
MEKK2mut-MEK5 = signal of MEK5 binding to mutant human MEKK2, retest; 2% of 5,900 active; shares compounds with MEKK3 PB1 HTS; percent response, % at 10 µM; AID 1893; bead flow cytometry, Alexa488-MEK5 binding to MEKK2 mutant; in the data active = percent response mostly above about 71%, no sharp cut-off; inactive = mostly below about 38%;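 note: higher means compound restores mutant binding toward wildtype level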
MEKK3 confirm = confirmation of inhibitors of MEK5 binding to human MEKK3; 1.8% of 5,900 active; shares compounds with MEKK3 PB1 HTS; bead flow cytometry, Alexa488-MEK5 binding to MEKK3; hits give low values; binding response (% of control), % at 10 µM;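 active = binding response below 72% of control, or above a set upper limit, though filed actives all read lower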;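 note: lower values mean stronger disruption of MEK5 binding to MEKK3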
A number is an active result; – = inactive; · = no result given; [ ] = dose if it differs, or a comment.

SMILES	MEKK3 PB1 HTS	WT yeast gro inh	MEKK2 mut-MEK5	ABCB1 inh	ABCG2 inh	MEKK2wt PB1 HTS	MEKK2wt confirm	MEKK2mut-MEK5	MEKK3 confirm
CCOC(=O)c1nc2ccccc2nc1C	143.0	–	–	–	–	–	–	–	–
CC1=NN(C(N)=S)C(=O)C1N=Nc1c(Br)cc(Br)cc1Br (stereo not drawn)	–	·	–	·	·	–	·	·	·
CC(C)=C(NC(=O)c1ccccc1)C(=O)N/N=C/c1ccc(O)cc1	–	–	–	–	–	19.0[inhibitor]	–	–	–
CCNCc1cc(Cl)c(OCc2ccccc2)c(OCC)c1	–	–	–	–	–	–	·	·	·
COc1ccccc1OC(=O)c1ccc(SC)cc1OC	–	–	–	–	–	–	·	·	·
CCCCN(C)CCNC(=O)c1ccc(Cn2c(=S)[nH]c3ccc(Br)cc3c2=O)cc1	–	–	–	–	–	171	–	–	–
CCN1CCN(Cc2ccc(NC(=O)c3ccc(C)c(NC(=O)c4cc(-c5ccc(Br)cc5)n[nH]4)c3)cc2C(F)(F)F)CC1	–	·	75.0	·	·	150.0	239.0	126.0	–
CC(NC(=O)CN(c1ccccc1F)S(C)(=O)=O)c1ccccc1 (stereo not drawn)	–	·	27.0	·	·	–	–	–	–
Cc1ccc(NC(=O)c2ccc(NCCc3ccccc3)c([N+](=O)[O-])c2)cc1F	–	–	–	–	–	5.0[inhibitor]	–	–	–
COC(=O)c1c(NC(=O)c2cccnc2)sc(C(=O)N(C)C)c1C	162	–	–	–	–	–	–	–	–
CCCCOc1ccc(N2C(=O)CC(NCCc3ccc(S(N)(=O)=O)cc3)C2=O)cc1 (stereo not drawn)	122	–	–	–	–	–	–	–	–
CC(C)(C)c1ccc(C(=O)N/N=C2\C3CN4CCN(C3)CC2(c2ccccc2)C4)cc1	132	98	–	–	–	–	–	–	–
Cc1ccc(C(=O)NCc2cccnc2)cc1S(=O)(=O)N1CCCCCC1	–	·	–	·	·	–	·	·	·
Cc1ccccc1C1=N/C(=C/c2cccs2)C(=O)O1	–	–	–	–	–	–	·	·	·
COc1ccccc1N(Cc1cc2ccc(C)cc2[nH]c1=O)C(C)=O	–	·	–	·	·	–	·	·	·
CN1CCN(C(c2ccc(C(F)(F)F)cc2)c2cc(Cl)c3cccnc3c2O)CC1 (stereo not drawn)	–	·	–	·	·	–	·	·	·
CCc1cccc(C)c1N(C(=O)Cn1c(=O)[nH]c2ccccc21)C(C)COC (stereo not drawn)	–	–	24	–	–	–	–	–	–
Cc1ccccc1S(=O)(=O)Cc1ccc(C(=O)NCc2ccc(F)cc2)o1	–	–	–	–	–	–	·	·	·
COc1ccc(NC(=O)Cc2c(Sc3ccccc3)c3ccccc3n2C)cc1	154	–	–	–	–	–	–	–	–
O=C(O)Cn1c(-c2cscn2)nc2ccccc21	123	–	–	–	–	–	–	–	–
CCCn1ncc(CN2CCC(C(=O)Nc3cccc(-c4cccc(F)c4)c3)CC2)c1C	–	·	–	·	·	144	–	–	–
COc1ccc(C2=NS(=O)(=O)N(C)C(C(=O)N3CCCCC3)=C2)cc1OC	–	·	–	·	·	–	·	·	·
O=C(Nc1ccccc1F)NC1CCN(Cc2nnnn2Cc2ccc(F)cc2)CC1	–	–	–	–	–	–	·	·	·
Nc1cccc(Nc2ccccc2)c1	–	–	–	–	–	–	·	·	·
CCC(C)c1ccccc1NC(=O)COC(=O)c1ccc(N2CCCC2)c([N+](=O)[O-])c1 (stereo not drawn)	132	–	–	–	–	–	–	–	–
SMILES	MEKK3 PB1 HTS	WT yeast gro inh	MEKK2 mut-MEK5	ABCB1 inh	ABCG2 inh	MEKK2wt PB1 HTS	MEKK2wt confirm	MEKK2mut-MEK5	MEKK3 confirm
CN(C(=O)COC(=O)c1ccc(=O)n(Cc2ccccc2)n1)c1ccccc1	–	–	–	–	–	–	·	·	·
CCc1nc(NCCO)c(C#N)c2c1CSC(C)(C)C2	50.0[inhibitor]	·	–	·	·	–	–	–	–
CCSC1=N/C(=C\c2ccccc2)C(=O)N1c1ccc(OC)cc1	74.0[inhibitor]	–	–	–	–	–	–	–	–
CNc1nc(Nc2ccc([N+](=O)[O-])cc2)nc(OCC(F)(F)F)n1	–	·	–	·	·	–	·	·	·
CC1CCCC(NCC(=O)Nc2ccc(C(N)=O)cc2)C1C (stereo not drawn)	–	–	–	–	–	–	·	·	·
O=C(O)c1ccc(/C=N/NC(=O)C(O)(c2ccccc2)c2ccccc2)cc1	–	·	–	·	·	–	·	·	·
CC(Sc1nc2ccccc2o1)C(=O)O (stereo not drawn)	-3.0[inhibitor]	–	–	–	–	-39[inhibitor]	–	–	–
Cc1ccc(O)c(-c2cc(C(=O)Nc3ccc(S(=O)(=O)N4CC(C)OC(C)C4)cc3)[nH]n2)c1 (stereo not drawn)	123	–	–	–	–	–	–	–	–
COc1cccc(/C=N/n2c(SC)nnc2-c2ccccc2)c1O	–	–	–	–	–	–	·	·	·
O=C(NCc1ccc(Cl)cc1)c1n[nH]c([N+](=O)[O-])c1Cl	–	–	–	–	–	–	·	·	·
O=c1cc(CO)oc(CN2CCN(Cc3ccccc3)CC2)c1O	–	–	–	–	–	135.0	–	–	–
Cc1ccc(-n2nnc(-c3cccnc3)n2)cc1	78[inhibitor]	·	–	·	·	–	–	–	–
COc1ccc(-c2nnc3ccc(SC)nn23)cc1	–	–	–	–	–	–	·	·	·
O=C(Nc1cccc(-c2cccc(F)c2)c1)C1CCN(C2CCC2)CC1	–	·	–	·	·	146	–	–	–
O=C(CNc1cccc(F)c1)N1CCc2ccccc2C1	–	·	–	·	·	–	·	·	·
COc1ccc(NC(=S)N/N=C2\CC(C)(C)Oc3ccc(OC)cc32)cc1	130	–	–	–	–	–	–	–	–
CC(Sc1nc2c(cc1C#N)CCCCC2)C(=O)O (stereo not drawn)	–	–	–	–	–	–	·	·	·
CCOc1ccc(C(C#N)N2CCOCC2)cc1OC (stereo not drawn)	2.0[inhibitor]	–	–	–	–	2.0[inhibitor]	–	–	–
CCC(CC)c1nnc(NC(=O)CN2C(=O)NC3(CCCC3)C2=O)s1	–	·	–	·	·	–	·	·	·
NNC(=O)CNC(c1ccccc1)c1cc(Br)ccc1NC(=O)c1cccc(Cl)c1 (stereo not drawn)	–	–	–	–	–	–	·	·	·
CCC(C)NC(=O)C1CCN(S(=O)(=O)N2CCOCC2)CC1 (stereo not drawn)	–	–	–	–	–	–	·	·	·
COc1ccc(-c2ccc(/C=C3/C(=N)N4C=CSC4=NC3=O)o2)c([N+](=O)[O-])c1	134	–	–	–	–	–	–	–	–

Assay outcomes (PubChem BioAssay)
